Published values from different studies.
Target: LIM domain kinase 1 (LIMK1, Homo sapiens, UniProt P53667)

Compound | read-out | method | tested at | remaining binding [%]
Cc1cc(NC(=O)c2cccc(S(F)(F)(F)(F)F)c2)cc(-n2ccn3nc(-c4cccnc4)cc23)c1 | cell-free assay | competition with immobilised ligand | 1 µM | 100
C=CC(=O)N1CCC(C(=O)NCC(=O)N2CCN(c3nc(-c4cnc(N)nc4C(F)F)nc(N4CCOCC4)n3)CC2)CC1 | binding | competition with immobilised ligand | 1 µM | 100
CCC(=O)N[C@H]1CC[C@@H](C(=O)N(C)c2ccc(-c3nc4ccccc4o3)cc2)C1 | cell-free assay | competition with immobilised ligand | 1 µM | 86
CC1CCCN1c1nccc(-c2cnn3ncccc23)n1 (centres unmarked) | binding | – | 1 µM | 100
CNC(=O)[C@@H]1CC[C@@H](n2c(-c3ccc4cnccc4c3)nc3ccc(C(=O)NCc4cccc(C(N)=O)c4)cc32)C1 | binding | competition with immobilised ligand | 1 µM | 100
N[C@H]1CCN(c2nccc(-c3cnn4ncccc34)n2)C1 | binding | – | 1 µM | 81
O=C(c1ccc(Nc2ncc(Cl)c(-c3cc4ccccc4s3)n2)cc1)N1CCC(N2CCCC2)CC1 | binding | competition with immobilised ligand | 1 µM | 53
COCCOc1nc(-c2ccc(Cl)nc2)nc2c1CN(C(=O)c1ncn3ccccc13)CC2 | cell-free assay | competition with immobilised ligand | 0.1 µM | 100
CN(C)c1nccc(-c2cnc3ncccn23)n1 | binding | – | 1 µM | 100
Cc1c(NC(=O)c2cc(C(N)=O)nc3cc(F)ccc23)c(C(F)(F)F)nn1Cc1ccc(C#N)cc1 | cell-free assay | competition with immobilised ligand | 1 µM | 78
O=C(c1ccc(Nc2ncc(Cl)c(-c3ccc(Cl)s3)n2)cc1)N1CCC(N2CCCC2)CC1 | binding | competition with immobilised ligand | 1 µM | 40
COc1ccnn2ncc(-c3ccnc(N(C)C)n3)c12 | binding | – | 1 µM | 100
C[C@@H](c1ccc(-n2cnc3c(N)ncnc32)cc1)N1CCc2nn(C)c(Cc3ccccc3)c2C1=O | binding | competition with immobilised ligand | 0.1 µM | 65
CCN1CCN(Cc2ccc(C(=O)Nc3ccc(C)c(Oc4ccc5c(c4)CC(=O)N5)c3)cc2C(F)(F)F)CC1 | binding | competition with immobilised ligand | 1 µM | 100
CS(=O)(=O)N1CCCC(NC(=O)[C@H](CCC2CCCCC2)NC(=O)c2ccc(CNC(=O)c3cnc4ccccn34)cc2)C1 (some centres unmarked) | cell-free assay | competition with immobilised ligand | 0.1 µM | 75
Cc1cnc(Nc2ccc(C(=O)N3CCC(N4CCCC4)CC3)cc2)nc1-c1cc2ccccc2s1 | binding | competition with immobilised ligand | 1 µM | 55
C[C@H]1CCN(c2nccc(-c3cnn4ncccc34)n2)C1 | binding | – | 1 µM | 91
CCCCN(CCCC)C(=O)CN1C[C@@H](c2cc(OC)c3c(c2)OCO3)[C@H](C(=O)O)[C@H]1CC(C)(C)CCC | cell-free assay | competition with immobilised ligand | 1 µM | 99
O=C(NCC1CCOCC1)c1n[nH]cc1NC(=O)c1c(F)cccc1F | binding | competition with immobilised ligand | 1 µM | 100
COc1cnc(Nc2cccc(S(N)(=O)=O)c2)nc1N1CCN(c2ccccc2)C(=O)C1 | binding | competition with immobilised ligand | 1 µM | 100
